Measured values from ChEMBL document CHEMBL4340514, “(2S)-N-2-methoxy-2-phenylethyl-6,7-benzomorphan compound (2S-LP2): Discovery of a biased mu/delta opioid receptor agonist” (Eur J Med Chem, 2019).
The source made the active and inactive calls.

Assays:
Mu-type opioid receptor [1] = biological target: Mu-type opioid receptor (Rattus norvegicus, UniProt P33535); experiment: Displacement of [3H]-DAMGO from MOR in rat brain membranes incubated for 45 mins by liquid scintillation counting; format: cell membranes
Sequence of Mu-type opioid receptor (Rattus norvegicus, UniProt P33535) (P33535 whole entry): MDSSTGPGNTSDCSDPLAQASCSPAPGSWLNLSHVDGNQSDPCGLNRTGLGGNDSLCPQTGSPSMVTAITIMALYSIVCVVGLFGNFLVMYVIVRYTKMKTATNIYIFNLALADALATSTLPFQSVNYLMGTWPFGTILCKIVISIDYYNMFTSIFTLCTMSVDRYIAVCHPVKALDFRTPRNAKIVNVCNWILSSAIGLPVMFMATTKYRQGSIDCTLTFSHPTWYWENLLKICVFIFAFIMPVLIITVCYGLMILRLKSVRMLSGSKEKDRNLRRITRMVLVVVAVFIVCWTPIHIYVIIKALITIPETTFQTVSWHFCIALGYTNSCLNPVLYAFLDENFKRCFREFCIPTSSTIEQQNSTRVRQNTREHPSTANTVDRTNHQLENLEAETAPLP
In short: (§1)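 Rat brain membranes in 50 mM Tris-HCl pH 7.4, incubated 45 min at 35 °C. MOR: 0.4 mg/mL protein with 1 nM [3H]-DAMGO. DOR: 0.5 mg/mL protein with 2 nM [3H]-DPDPE. Filtered and counted by liquid scintillation. Ki from nonlinear regression of a logistic fit. Three experiments in duplicate.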

[2] = biological target: Delta-type opioid receptor (Rattus norvegicus, UniProt P33533); experiment: Displacement of [3H]DPDPE from DOR in rat brain membranes incubated for 45 mins by liquid scintillation counting; format: cell membranes; in short: as §1
Sequence of Delta-type opioid receptor (Rattus norvegicus, UniProt P33533) (P33533 whole entry): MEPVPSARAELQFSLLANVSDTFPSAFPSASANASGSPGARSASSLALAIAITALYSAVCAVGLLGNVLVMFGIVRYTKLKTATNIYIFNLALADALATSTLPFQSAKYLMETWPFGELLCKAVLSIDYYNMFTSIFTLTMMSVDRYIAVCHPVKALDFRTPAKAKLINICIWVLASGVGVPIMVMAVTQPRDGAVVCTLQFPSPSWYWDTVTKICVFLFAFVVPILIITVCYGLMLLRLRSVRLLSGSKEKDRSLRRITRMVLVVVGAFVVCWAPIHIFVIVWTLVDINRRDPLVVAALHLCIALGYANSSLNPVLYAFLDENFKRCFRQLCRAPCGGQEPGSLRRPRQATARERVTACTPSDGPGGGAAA

[3] = biological target: Kappa-type opioid receptor (Cavia porcellus, UniProt P41144); experiment: Displacement of [3H]-U69,593 from KOR in guinea pig brain membranes incubated for 30 mins by liquid scintillation counting; format: cell membranes
Sequence of Kappa-type opioid receptor (P41144 whole entry): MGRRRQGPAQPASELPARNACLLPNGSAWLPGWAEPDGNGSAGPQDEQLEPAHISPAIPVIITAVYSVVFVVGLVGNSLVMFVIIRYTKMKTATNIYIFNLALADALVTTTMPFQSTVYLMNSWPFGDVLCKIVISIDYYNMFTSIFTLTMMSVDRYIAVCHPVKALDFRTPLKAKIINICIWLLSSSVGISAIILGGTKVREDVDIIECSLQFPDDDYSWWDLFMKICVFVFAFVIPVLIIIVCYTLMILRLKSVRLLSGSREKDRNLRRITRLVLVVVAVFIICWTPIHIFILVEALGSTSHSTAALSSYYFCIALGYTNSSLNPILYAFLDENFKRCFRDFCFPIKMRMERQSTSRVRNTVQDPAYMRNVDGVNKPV
In short: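 Guinea pig brain membranes (0.5 mg/mL) incubated 30 min at 30 °C with 1 nM [3H]-(+)-U69,593. Filtered and counted by liquid scintillation. Ki from nonlinear regression of a logistic fit. Three experiments in duplicate.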

Rattus norvegicus = species on record: Rattus norvegicus; experiment: Selectivity ratio of Ki for DOR in rat brain membranes to Ki for MOR in rat brain membranes; format: cell membranes; in short: as §1
[4] = Selectivity ratio of Ki for KOR in guinea pig brain membranes to Ki for MOR in rat brain membranes; format: cell membranes
Mus musculus [5] = experiment: Antinociceptive activity in ip dosed Swiss CB1 mouse after 60 to 180 mins by radiant heat tail-flick method; format: functional, organism-based
In short: (§2)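 Male Swiss CB1 mice (25-30 g), habituated the day before. Radiant heat tail-flick: infrared source aimed at the lower third of the tail at 25 ± 1 °C. Baseline 3-5 s, mean of three readings 5 min apart; 20 s cutoff. Compounds in saline with DMSO (5%), given i.p. Latencies read at 30-180 min. […] Groups of 6-8 mice.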

[6] = Toxicity in Swiss CB1 mouse assessed as locomotor activity at 0.5 to 5.0 mg/kg, ip after 30 to 180 mins; format: organism-based; settings: in vivo
[7] = Toxicity in Swiss CB1 mouse assessed as sedation at 0.5 to 5.0 mg/kg, ip after 30 to 180 mins; format: organism-based; settings: in vivo
Mus musculus [8] = experiment: Antinociceptive activity in ip dosed Swiss CB1 mouse after 30 to 180 mins by radiant heat tail-flick method; format: functional; in short: as §2
[9] = biological target: T1, Delta-type opioid receptor (Homo sapiens, UniProt P41143); experiment: Agonist activity at Rluc-tagged DOR receptor (unknown origin) expressed in human […] cells co-expressing RGFP-fused to Gbeta1 assessed as increase in DOR/G beta1 protein interaction incubated for 5 mins in presence of coelenterazine by BRET assay; format: cell-based
T1 sequence (P41143 whole entry, the tested form may be a part): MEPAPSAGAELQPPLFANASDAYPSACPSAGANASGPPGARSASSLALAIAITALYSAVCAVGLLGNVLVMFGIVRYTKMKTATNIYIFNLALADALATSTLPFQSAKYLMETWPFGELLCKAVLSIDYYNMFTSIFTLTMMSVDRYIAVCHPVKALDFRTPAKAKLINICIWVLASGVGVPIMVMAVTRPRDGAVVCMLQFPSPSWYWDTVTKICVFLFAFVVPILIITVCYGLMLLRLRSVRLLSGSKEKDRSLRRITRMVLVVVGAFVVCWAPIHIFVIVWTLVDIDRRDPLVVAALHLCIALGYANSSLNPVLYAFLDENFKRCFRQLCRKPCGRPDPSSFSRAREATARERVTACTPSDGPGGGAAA

[10] = biological target: T1, Delta-type opioid receptor; experiment: Agonist activity at Rluc-tagged DOR receptor (unknown origin) expressed in human […] cells co-expressing RGFP-fused to beta-arrestin-2 assessed as increase in DOR/beta-arrestin-2 protein interaction incubated for 5 mins in presence of coelenterazine by BRET assay; format: cell-based
Mu-type opioid receptor [11] = biological target: T2, Mu-type opioid receptor (Homo sapiens, UniProt P35372); experiment: Potency index, ratio of test compounds EC50 to DADLE EC50 for agonist activity at Rluc-tagged MOR receptor (unknown origin) expressed in human […] cells co-expressing RGFP-fused to Gbeta1; format: cell-based
T2 sequence (P35372 whole entry, the tested form may be a part): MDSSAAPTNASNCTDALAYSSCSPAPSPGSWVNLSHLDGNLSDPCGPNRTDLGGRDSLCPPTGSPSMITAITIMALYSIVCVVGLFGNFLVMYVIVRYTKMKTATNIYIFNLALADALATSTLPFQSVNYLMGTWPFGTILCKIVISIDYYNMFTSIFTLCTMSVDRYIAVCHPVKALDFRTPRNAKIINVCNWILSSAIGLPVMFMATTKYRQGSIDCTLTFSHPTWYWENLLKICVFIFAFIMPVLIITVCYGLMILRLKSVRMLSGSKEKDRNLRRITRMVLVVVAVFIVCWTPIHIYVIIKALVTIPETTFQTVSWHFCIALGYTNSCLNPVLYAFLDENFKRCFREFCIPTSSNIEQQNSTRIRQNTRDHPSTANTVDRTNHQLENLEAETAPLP
In short: (§3)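 Enriched plasma membranes (3 µg protein) from SH-SY5Y cells stably co-expressing MOR-RLuc and Gβ1-RGFP, in DPBS. Membranes prepared by Dounce homogenisation in sucrose buffer and differential centrifugation. Coelenterazine 5 µM final; ligands in PBS-BSA 0.01% incubated 5 min at room temperature. Read-out is BRET ratio (510/460 nm). […] At least 5 experiments in duplicate.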

Mu-type opioid receptor [12] = biological target: T2, Mu-type opioid receptor; experiment: Potency index, ratio of test compounds EC50 to DADLE EC50 for agonist activity at Rluc-tagged MOR receptor (unknown origin) expressed in human […] cells co-expressing RGFP-fused to beta-arrestin-2; format: cell-based
In short: (§4)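 Whole SH-SY5Y cells stably co-expressing MOR-RLuc and β-arrestin 2-RGFP, plated 24 h before at 100,000 cells/well, in PBS with 0.5 mM MgCl2 and 0.9 mM CaCl2. Coelenterazine 5 µM final, added 15 min before reading; ligands incubated 5 min at room temperature. Read-out is BRET ratio (510/460 nm).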

Mu-type opioid receptor [13] = biological target: T2, Mu-type opioid receptor; experiment: Potency index, ratio of test compounds intrinsic activity to DADLE intrinsic activity for agonist activity at Rluc-tagged MOR receptor (unknown origin) expressed in human […] cells co-expressing RGFP-fused to Gbeta1; format: cell-based; in short: as §3
Mu-type opioid receptor [14] = biological target: T2, Mu-type opioid receptor; experiment: Potency index, ratio of test compounds intrinsic activity to DADLE intrinsic activity for agonist activity at Rluc-tagged MOR receptor (unknown origin) expressed in human […] cells co-expressing RGFP-fused to beta-arrestin-2; format: cell-based; in short: as §4
Mu-type opioid receptor [15] = biological target: T2, Mu-type opioid receptor; experiment: Bias factor, change in deltalog(Tau/KA) for agonist activity at Rluc-tagged MOR receptor (unknown origin) expressed in human […] cells co-expressing RGFP-fused to Gbeta1 assessed as increase in MOR/G beta1 protein interaction incubated for 5 mins in presence of coelenterazine by BRET assay to deltalog(Tau/KA) for agonist activity at Rluc-tagged MOR receptor (unknown origin) expressed in human […] cells co-expressing RGFP-fused to MOR/beta-arrestin-2 assessed as increase in beta-arrestin-2 protein interaction incubated for 5 mins in presence of coelenterazine by BRET assay; format: cell-based
Mu-type opioid receptor [16] = biological target: T2, Mu-type opioid receptor; experiment: Potency index, ratio of test compounds pEC50 to DADLE pEC50 for agonist activity at Rluc-tagged MOR receptor (unknown origin) expressed in human […] cells co-expressing RGFP-fused to Gbeta1; format: cell-based
Mu-type opioid receptor [17] = biological target: T2, Mu-type opioid receptor; experiment: Potency index, ratio of test compounds pEC50 to DADLE pEC50 for agonist activity at Rluc-tagged MOR receptor (unknown origin) expressed in human […] cells co-expressing RGFP-fused to beta-arrestin-2; format: cell-based
[18] = Toxicity in Swiss CB1 mouse assessed as locomotor activity at 0.5 to 3.0 mg/kg, ip after 30 to 180 mins; format: organism-based; settings: in vivo
[19] = Toxicity in Swiss CB1 mouse assessed as sedation at 0.5 to 3.0 mg/kg, ip after 30 to 180 mins; format: organism-based; settings: in vivo
Mu-type opioid receptor [20] = biological target: T2, Mu-type opioid receptor
Mu-type opioid receptor [21] = biological target: T2, Mu-type opioid receptor; remark: listed apart in the source
Homo sapiens = species on record: Homo sapiens; experiment: Selectivity ratio of agonist activity at Rluc-tagged MOR receptor (unknown origin) expressed in human SH-5YSY cells co-expressing RGFP-fused to Gbeta1 assessed as increase in MOR/G beta1 protein interaction incubated for 5 mins in presence of coelenterazine by BRET assay over Agonist activity at Rluc-tagged DOR receptor (unknown origin) expressed in human […] cells co-expressing RGFP-fused to Gbeta1 assessed as increase in DOR/G beta1 protein interaction incubated for 5 mins in presence of coelenterazine by BRET assay; format: cell-based

Row | SMILES | Ki (Mu-type opioid receptor [1]) [nM] | Ki [2] [nM] | Ki [3] [nM] | Ratio Ki (Rattus norvegicus) | Ratio Ki [4] | ED50 (Mus musculus [8]) [mg/kg] | EC50 [9] [nM] | EC50 [10] [nM] | Ratio (Mu-type opioid receptor [11]) | Ratio (Mu-type opioid receptor [12]) | Ratio (Mu-type opioid receptor [13]) | Ratio (Mu-type opioid receptor [14]) | fold change (FC) (Mu-type opioid receptor [15]) | Ratio (Mu-type opioid receptor [16]) | Ratio (Mu-type opioid receptor [17]) | EC50 (Mu-type opioid receptor [20]) [nM] | EC50 (Mu-type opioid receptor [21]) [nM] | Ratio (Homo sapiens) | also measured
1 | CO[C@@H](CN1CC[C@@]2(C)c3cc(O)ccc3C[C@@H]1[C@@H]2C)c1ccccc1 | 12.3 | 151 | 236 | 12.3 | 19.2 | 1.8 | – | – | – | – | – | – | – | – | – | – | – | – | Activity (Mus musculus [5]): Active; Activity [6]: Non-Toxic; Activity [7]: Non-Toxic
2 | CO[C@H](CN1CC[C@@]2(C)c3cc(O)ccc3C[C@@H]1[C@@H]2C)c1ccccc1 | 0.5 | 2.59 | 26.5 | 5.18 | 53 | 0.6 | 32.4 | 1860 | 0.04 | 0.11 | 0.93 | 0.72 | 0.82 | 30 | 9 | 4.68 | 151 | – | Activity [18]: Non-Toxic; Activity [19]: Non-Toxic
3 | C[C@H]1[C@H]2Cc3ccc(O)cc3[C@]1(C)CCN2C[C@H](O)c1ccccc1 | – | – | – | – | – | – | 58.9 | – | 0.19 | – | 0.82 | – | – | – | – | 22.4 | – | 0.4 | –
4 | COC(CN1CC[C@@]2(C)c3cc(O)ccc3C[C@@H]1[C@@H]2C)c1ccccc1 (some centres undefined) | – | – | – | – | – | – | 95.5 | 2240 | 0.1 | 0.2 | 0.92 | 0.71 | 0.57 | 10 | 5 | 12.6 | 275 | – | –
5 | C[C@H]1[C@H]2Cc3ccc(O)cc3[C@]1(C)CCN2C[C@@H](O)c1ccccc1 | – | – | – | – | – | – | 14.5 | – | 0.06 | – | 0.87 | – | – | – | – | 6.61 | – | 0.46 | –
